Reference: ChEMBL document CHEMBL1147726, “Prodrug forms of N-[(4-deoxy-4-amino-10-methyl)pteroyl]glutamate-gamma-[psiP(O)(OH)]-glutarate, a potent inhibitor of folylpoly-gamma-glutamate synthetase: synthesis and hydrolytic stability” (J Med Chem, 2006)

Columns and labels:
[1] = system: CHO; assay: Cytotoxicity against Pro3 cells derived from CHO cells with fully functional reduced folate carrier; assay type: cell-based; details: Cricetulus griseus
Method in brief: (§1)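 CHO-derived cells grown in RPMI 1640 medium and exposed continuously to compound for 72 h. Serial dilutions were made in DMSO. Viability was read with a CellTiter-Blue assay. IC50 was taken from dose-response curves over 1 nM to 1 µM.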

[2] = system: CHO; assay: Cytotoxicity in RFC deficient 43-10 cells derived from CHO cells transfected with human RFC cDNA; assay type: functional, cell-based; details: Cricetulus griseus; method in brief: as §1
[3] = system: CHO; assay: Cytotoxicity against R2 mutant cells derived from CHO cells with reduced expression of RFC; assay type: functional, cell-based; details: Cricetulus griseus; method in brief: as §1
[4] = Half life of hydrolysis rate in phosphate buffer at pH 8.0; assay type: ADME
Method in brief: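 Prodrug was diluted into 20 mM phosphate buffer, pH 8.0, containing 5% DMSO, with serial dilutions made in the same phosphate. Loss of the parent ester and formation of products were monitored over time by HPLC (UV at 254 and 310 nm). t = 0 is autosampler injection. Ester decay was fit to pseudo-first-order kinetics to give the half-life.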

[5] = Half life of hydrolysis rate in RPMI-1640 medium at pH 8.0; assay type: ADME
Method in brief: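 Prodrug stock was diluted into RPMI-1640 cell medium (pH 8.0) and filtered, and disappearance of the ester was followed by HPLC with UV detection at 254 and 310 nm. t = 0 is the time the autosampler injected the sample. The half-life was determined from the HPLC data.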

CN(Cc1cnc2nc(N)nc(N)c2n1)c1ccc(C(=O)NC(CCP(=O)(O)CC(CCC(=O)O)C(=O)O)C(=O)O)cc1 (configuration not stated)
IC50 [1]: > 1000 nM
IC50 [2]: > 1000 nM
IC50 [3]: > 1000 nM

COP(=O)(CCC(NC(=O)c1ccc(N(C)Cc2cnc3nc(N)nc(N)c3n2)cc1)C(=O)OCOC(=O)C(C)(C)C)CC(CCC(=O)OCOC(=O)C(C)(C)C)C(=O)OCOC(=O)C(C)(C)C (configuration not stated)
IC50 [1]: > 1000 nM
IC50 [2]: 800 nM
half-life [4]: 3 h
IC50 [3]: > 1000 nM
half-life [5]: 1 h

COC(=O)CCC(CP(=O)(O)CCC(NC(=O)c1ccc(N(C)Cc2cnc3nc(N)nc(N)c3n2)cc1)C(=O)OC)C(=O)OC (configuration not stated)
IC50 [1]: 500 nM
IC50 [2]: 300 nM
half-life [4]: > 100 h
IC50 [3]: > 1000 nM

CN(Cc1cnc2nc(N)nc(N)c2n1)c1ccc(C(=O)NC(CCP(=O)(O)CC(CCC(=O)OCOC(=O)C(C)(C)C)C(=O)OCOC(=O)C(C)(C)C)C(=O)OCOC(=O)C(C)(C)C)cc1 (configuration not stated)
IC50 [1]: 700 nM
IC50 [2]: 250 nM
half-life [4]: 8 h
IC50 [3]: 350 nM
half-life [5]: 3 h
